Our source for the cytotoxicity with TRAIL and cytotoxicity values is PubChem BioAssay AID1745 (Sanford-Burnham Center for Chemical Genomics, 2009).

Active and inactive are the calls of the source.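 How the source made its calls: active means cell kill with TRAIL plus compound beats the two separate kills summed, at every dose, and climbs with dose; inactive means the rest.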

In the assay the test system is 184B5 cells, TRAIL potentiation, ATPlite cytotoxicity, 24 h. The experiment in a line: normal mammary cell killing with TRAIL – 184B5 normal mammary epithelial cells, counter-screen for TRAIL sensitizer project, confirmation (AID 1745). Particulars: stronger effect = higher value. An outline of the steps:
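material = Normal 184B5 cells | also added = TRAIL at 1000 ng/mL final | doses = compound at final concentrations from 1.25 to 5 µM | incubation = compound 4 h then TRAIL 24 h, 37 °C | detection = ATPLite luminescence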

Setting [1] is: compound alone cytotoxicity, at 5 µM.
The mark [2] stands for this setting: compound plus TRAIL, at 1.25 µM.

For `CSc1nc(-c2ccccc2)nc(C(Cl)Cl)n1`, the cytotoxicity with TRAIL reads like this: (at 5 µM) 32% (inactive); under setting [2], 28%; (compound plus TRAIL, at 2.5 µM) 28%. Also, the cytotoxicity reads like this: under setting [1], 22%; (compound alone, at 1.25 µM) 19%; (compound alone, at 2.5 µM) 22%.

For the compound `CSc1nc(-c2ccc(C)cc2)nc(C(Cl)Cl)n1`, the cytotoxicity with TRAIL (at 5 µM) was 41% (inactive); the cytotoxicity with TRAIL under setting [2] came to 35%; the cytotoxicity with TRAIL (compound plus TRAIL, at 2.5 µM) was 39%. In addition, the cytotoxicity is, setting by setting: under setting [1], 9%; (compound alone, at 1.25 µM) 2%; (compound alone, at 2.5 µM) 6%.

On to `CCSc1nc(-c2ccccc2)nc(C(Cl)Cl)n1`, for which the cytotoxicity with TRAIL reads like this: (at 5 µM) 25% (inactive); under setting [2], 21%; (compound plus TRAIL, at 2.5 µM) 22%. In addition, the cytotoxicity reads like this: under setting [1], 11%; (compound alone, at 1.25 µM) 10%; (compound alone, at 2.5 µM) 11%.
